ChEMBL document CHEMBL5357066, “Development of Novel Membrane Disrupting Lipoguanidine Compounds Sensitizing Gram-Negative Bacteria to Antibiotics” (ACS Med Chem Lett, 2024)
In brackets after ≈: the same amount, converted by molar mass.

Tests used:
[1] = test system: Klebsiella pneumoniae; experiment: Synergistic antibacterial activity against […] Klebsiella pneumoniae M6 assessed as rifampicin MIC at <=0.25 times MIC incubated for overnight by microbroth dilution checkerboard assay; type: functional
How it was run: (§1)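 Checkerboard run under the MIC conditions (TSB, overnight, 37 °C). Antibiotic and lipoguanidine 2-fold series were combined on one plate before bacteria were added. Growth/no-growth was scored as for the MIC (<0.1 OD600). Single-agent MICs were measured on the same plates. Three independent repeats were done.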

[2] = test system: Klebsiella pneumoniae; experiment: Antibacterial activity against Klebsiella pneumoniae M6 assessed as bacterial growth inhibition incubated for overnight by microbroth dilution method
[3] = test system: Acinetobacter baumannii; experiment: Synergistic antibacterial activity against Acinetobacter baumannii ATCC 17978 assessed as fold change in rifampicin MIC at <=0.25 times MIC incubated for overnight by microbroth dilution checkerboard assay relative to rifampicin alone; type: functional
How it was run: (§2)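 Checkerboard microdilution under MIC conditions (TSB, overnight, 37 °C). Two-fold series of each agent were combined on one plate before bacteria were added, and single-agent MICs were measured on the same plate. FIC = sum of combination MIC/alone MIC for each agent, taken from the most synergistic well. Three independent repeats, mean ± SD. ≤0.5 was taken as strong synergy and 0.5–<1 as weak.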

[4] = test system: Acinetobacter baumannii; experiment: Synergistic antibacterial activity against Acinetobacter baumannii AYE assessed as rifampicin MIC at <=0.25 times MIC incubated for overnight by microbroth dilution checkerboard assay; type: functional; how it was run: as §2
[5] = test system: Enterococcus faecalis; experiment: Antibacterial activity against vancomycin resistant Enterococcus faecalis NCTC 12201 assessed as bacterial growth inhibition incubated for overnight by microbroth dilution method; type: functional
How it was run: (§3)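 Microbroth dilution in Tryptic Soy Broth. DMSO stocks were diluted in TSB as 2-fold series. Overnight TSB cultures were back-diluted to OD 0.01 and mixed 1:1 with compound. Incubation was overnight at 37 °C. MIC is the lowest concentration with no visible growth (<0.1 OD600). DMSO at equivalent concentrations was checked.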

[6] = test system: Acinetobacter baumannii; experiment: Antibacterial activity against Acinetobacter baumannii ATCC 17978 assessed as bacterial growth inhibition incubated for overnight by microbroth dilution method; type: functional
How it was run: (§4)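 Broth microdilution in Tryptic Soy Broth. DMSO stocks were diluted in TSB as 2-fold series. Overnight TSB cultures were back-diluted to OD 0.01 and mixed 1:1 with compound. Incubation was overnight at 37 °C. MIC was the lowest concentration without visible growth (<0.1 OD600). DMSO vehicle was checked at equivalent concentrations.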

[7] = test system: Pseudomonas aeruginosa; experiment: Antibacterial activity against Pseudomonas aeruginosa NCTC 13437 assessed as bacterial growth inhibition incubated for overnight by microbroth dilution method; type: functional; how it was run: as §4
[8] = test system: Staphylococcus aureus; experiment: Antibacterial activity against methicillin sensitive Staphylococcus aureus 1199B assessed as bacterial growth inhibition incubated for overnight by microbroth dilution method; type: functional; how it was run: as §3
[9] = test system: Acinetobacter baumannii; experiment: Synergistic antibacterial activity against Acinetobacter baumannii ATCC 17978 assessed as rifampicin MIC at <=0.25 times MIC incubated for overnight by microbroth dilution checkerboard assay; type: functional; how it was run: as §2
[10] = test system: Pseudomonas aeruginosa; experiment: Synergistic antibacterial activity against Pseudomonas aeruginosa PAO1 assessed as fold change in rifampicin MIC at <=0.25 times MIC incubated for overnight by microbroth dilution checkerboard assay relative to rifampicin alone; type: functional
How it was run: (§5)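 Checkerboard microdilution in Tryptic Soy Broth, run like the MIC assay. Overnight TSB cultures were back-diluted to OD 0.01 and added 1:1 to the combined two-fold series of both agents, then incubated overnight at 37 °C. Growth/no-growth was called at <0.1 OD600. MICs alone were read on the same plates. FIC index came from the most synergistic well; three independent repeats, mean ± SD.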

[11] = test system: Staphylococcus aureus; experiment: Antibacterial activity against methicillin resistant Staphylococcus aureus USA 300 assessed as bacterial growth inhibition incubated for overnight by microbroth dilution method; type: functional; how it was run: as §3
[12] = test system: Escherichia coli; experiment: Antibacterial activity against Escherichia coli NCTC 12923 assessed as bacterial growth inhibition incubated for overnight by microbroth dilution method; type: functional; how it was run: as §4
[13] = test system: Pseudomonas aeruginosa; experiment: Synergistic antibacterial activity against Pseudomonas aeruginosa NCTC 13437 assessed as fold change in rifampicin MIC at <=0.25 times MIC incubated for overnight by microbroth dilution checkerboard assay relative to rifampicin alone; type: functional; how it was run: as §5
[14] = test system: Klebsiella pneumoniae; experiment: Synergistic antibacterial activity against Klebsiella pneumoniae NCTC 13368 assessed as fold change in rifampicin MIC at <=0.25 times MIC incubated for overnight by microbroth dilution checkerboard assay relative to rifampicin alone; type: functional; how it was run: as §1
[15] = test system: Enterococcus faecium; experiment: Antibacterial activity against vancomycin resistant Enterococcus faecium NCTC 12204 assessed as bacterial growth inhibition incubated for overnight by microbroth dilution method; type: functional; how it was run: as §3
[16] = test system: Acinetobacter baumannii; experiment: Synergistic antibacterial activity against Acinetobacter baumannii AYE assessed as fold change in rifampicin MIC at <=0.25 times MIC incubated for overnight by microbroth dilution checkerboard assay relative to rifampicin alone; type: functional; how it was run: as §2
[17] = test system: Pseudomonas aeruginosa; experiment: Synergistic antibacterial activity against Pseudomonas aeruginosa NCTC 13437 assessed as rifampicin MIC at <=0.25 times MIC incubated for overnight by microbroth dilution checkerboard assay; type: functional; how it was run: as §5
[18] = test system: Staphylococcus aureus; experiment: Antibacterial activity against methicillin sensitive Staphylococcus aureus ATCC 9144 assessed as bacterial growth inhibition incubated for overnight by microbroth dilution method; type: functional; how it was run: as §3
[19] = test system: Erythrocyte; experiment: Hemolytic activity in human Red blood cells at 512 microg/ml measured after 1 hrs by absorbance based assay; type: toxicity, cell-based; details: dose 512 µg/ml
How it was run: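 Titrations in PBS were incubated with freshly collected human red blood cells for 1 h at 37 °C. Controls were 0.1% Triton-X-100 (full lysis) and PBS alone (no lysis). After centrifugation, supernatant OD550 was read. % haemolysis = (AP−AB)/(AC−AB)×100. Data are means and standard error of three biological replicates.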

[20] = test system: Enterococcus faecalis; experiment: Antibacterial activity against vancomycin sensitive Enterococcus faecalis NCTC 775 assessed as bacterial growth inhibition incubated for overnight by microbroth dilution method
[21] = test system: Pseudomonas aeruginosa; experiment: Antibacterial activity against Pseudomonas aeruginosa PAO1 assessed as bacterial growth inhibition incubated for overnight by microbroth dilution method; type: functional; how it was run: as §4
[22] = test system: Staphylococcus aureus; experiment: Antibacterial activity against methicillin resistant Staphylococcus aureus NCTC 13616 assessed as bacterial growth inhibition incubated for overnight by microbroth dilution method; type: functional; how it was run: as §3
[23] = test system: Pseudomonas aeruginosa; experiment: Synergistic antibacterial activity against Pseudomonas aeruginosa PAO1 assessed as rifampicin MIC at <=0.25 times MIC incubated for overnight by microbroth dilution checkerboard assay; type: functional; how it was run: as §5
[24] = test system: Klebsiella pneumoniae; experiment: Antibacterial activity against ESBL Klebsiella pneumoniae NCTC 13368 assessed as bacterial growth inhibition incubated for overnight by microbroth dilution method
[25] = test system: Acinetobacter baumannii; experiment: Antibacterial activity against Acinetobacter baumannii AYE assessed as bacterial growth inhibition incubated for overnight by microbroth dilution method; type: functional; how it was run: as §4
[26] = test system: Klebsiella pneumoniae; experiment: Synergistic antibacterial activity against Klebsiella pneumoniae NCTC 13368 assessed as rifampicin MIC at <=0.25 times MIC incubated for overnight by microbroth dilution checkerboard assay; type: functional; how it was run: as §2
[27] = test system: Escherichia coli; experiment: Synergistic antibacterial activity against Escherichia coli NCTC 12923 assessed as rifampicin MIC at <=0.25 times MIC incubated for overnight by microbroth dilution checkerboard assay; type: functional; how it was run: as §2
[28] = test system: Escherichia coli; experiment: Synergistic antibacterial activity against Escherichia coli NCTC 12923 assessed as fold change in rifampicin MIC at <=0.25 times MIC incubated for overnight by microbroth dilution checkerboard assay relative to rifampicin alone; type: functional; how it was run: as §2

Structure (SMILES)	MIC [1] [µg/mL]	MIC [2] [µg/mL]	fold change (FC) [3]	MIC [4] [µg/mL]	MIC [5] [µg/mL]	MIC [6] [µg/mL]	MIC [7] [µg/mL]	MIC [8] [µg/mL]	MIC [9] [µg/mL]	fold change (FC) [10]	MIC [11] [µg/mL]	MIC [12] [µg/mL]	fold change (FC) [13]	fold change (FC) [14]	MIC [15] [µg/mL]	fold change (FC) [16]	MIC [17] [µg/mL]	MIC [18] [µg/mL]	MIC [20] [µg/mL]	MIC [21] [µg/mL]	other results
CCCCCCCCCCCCCCCCNC(=N)NCCCCN	0.25	8 (≈ 22.6 µM)	>=4	≤ 0.125	2 (≈ 5.64 µM)	4 (≈ 11.3 µM)	> 128	4 (≈ 11.3 µM)	0.25	>=4	2 (≈ 5.64 µM)	32 (≈ 90.2 µM)	0	>=4	2 (≈ 5.64 µM)	>=4	16	2 (≈ 5.64 µM)	2 (≈ 5.64 µM)	> 128	Activity [19]: Toxic; MIC [22]: 2 µg/mL (≈ 5.64 µM); MIC [23]: 2 µg/mL; MIC [24]: > 128 µg/mL; MIC [25]: 32 µg/mL (≈ 90.2 µM); MIC [26]: 2 µg/mL
N=C(N)NCCCCCCCCNC(=N)N	16	> 128	>=4	8	> 128	> 128	> 128	> 128	1	0	128 (≈ 561 µM)	> 128	0	0	> 128	0	32	128 (≈ 561 µM)	> 128	> 128	MIC [27]: 8 µg/mL; fold change (FC) [28]: 0; MIC [22]: > 128 µg/mL; MIC [23]: 32 µg/mL; MIC [24]: > 128 µg/mL; MIC [25]: > 128 µg/mL; MIC [26]: 32 µg/mL
